From ChEMBL document CHEMBL4513216, “Probing the Open Global Health Chemical Diversity Library for Multistage-Active Starting Points for Next-Generation Antimalarials” (ACS Infect Dis, 2020) come the findings set out here.

The structures appear in SMILES notation.

This data set is described as follows: Toxicity liver stage against HepG2, at 10uM. Set-up: test concentration 10 uM, cell line HepG2-A16-CD81EGFP. The conditions noted are these: human, HepG2-A16-CD81EGFP cells; read-out: INHIBITION
The class given is cell-based. In short, it runs like this: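 Uninfected HepG2-A16-CD81EGFP cells, 3 × 10^3 per well, 1536-well, plated on prespotted compound at 10 μM final, parasite-free screening media added to match infected plates; puromycin 10 μM positive, DMSO 0.5% negative; run in parallel with 48 h PbLuc assay at 37 °C, 5% CO2; viability by CellTiter-Glo luminescence, normalized to controls.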
For `F[C@@H]1CN(CC2CC2)C[C@@H]1OCc1nc2ccc(C(F)(F)F)cc2[nH]1`, the cytotoxicity at 10 µM is -6.22%.
With `Cc1nn(C)cc1CC(C#N)C(=O)Nc1cccc(O)c1` (stereo not given), the cytotoxicity at 10 µM is 2.8%.
The result for `COc1cccc(C(=O)Nc2n[nH]c(C3CCCO3)n2)c1` (stereo not given) reads 6%.
Take `COc1ncccc1C(=O)NCCn1nc(C)ccc1=O`: the cytotoxicity at 10 µM is -7.69%.
The result for `Cc1cc(C)n(CC(=O)NCc2ccccn2)n1` reads 3.86%; that for `COc1nn(C)cc1C(=O)NCC(=O)Nc1cccnc1`, -8.75%; that for `CCCc1nnsc1C(=O)NCC1CCN(C(=O)c2ccncc2)CC1`, 16.2%.
The result for `O=C(CN1C(=O)CCC1=O)N1Cc2cncnc2C1` reads -8.33%; that for `CC(C)CC(=O)N1CCCC2(CC(C(=O)Nc3ccccc3)=NO2)C1` (stereo not given), 1.46%.
The result for `O=C(c1cscn1)N1C[C@H](OCc2cccnc2)[C@H]2COC[C@H]21` reads -2.07%; that for `Cc1ccnc(OC[C@]23COC[C@H]2CN(C(=O)C2=CCCCC2)C3)n1`, 0.325%; that for `CCS(=O)(=O)N1C[C@H]2CN(Cc3cccc(F)c3)C(=O)[C@H]2C1`, 0.442%.
Consider `CN(C)c1ncc(-c2cc(C(=O)N3CCCC3)n(CC3CC3)c2)cn1`, for which the cytotoxicity at 10 µM is -0.376%.
The result for `c1nc(N2CCCC2)cnc1C1CCNCC1` reads -3.87%; that for `CC(C)C(NC(=O)C1CC1)c1cc(O)nc(-c2cccnc2)n1` (stereo not given), 5.18%.
In the case of `Cc1nn(CCC(=O)NC2CCCOC2)c(C)c1C` (stereo not given), the cytotoxicity at 10 µM worked out at 2.06%.
For the compound `CC(C)(C)C(=O)N1CCC(c2cnc(-c3cn[nH]c3)cn2)CC1`, the cytotoxicity at 10 µM is 1.16%.
Next, `CCc1nc(-c2cncnc2C2CCNC2)no1` (stereo not given): 1.45%.
The result for `c1cncc(CN2CCC(c3csc4nccn34)CC2)c1` reads 2.9%; that for `CO[C@H]1CN(S(=O)(=O)c2ccccc2F)C[C@@]12CCCO2`, -3.08%; that for `CCC(=O)c1ccc(OCC(=O)NCC2CCCO2)cc1` (stereo not given), -52.1%.
The result for `CNC(=O)CN(C)S(=O)(=O)c1c(Br)cc2[nH]c(=O)oc2c1Cl` reads 1.36%.
On to `O=C(CCNC(=O)C1=Cc2ccccc2OC1)Nc1cccnc1`, for which the cytotoxicity at 10 µM was -0.956%.
The result for `O=C1CCN(C(=O)NCc2cccc(Oc3ccccc3)c2)CCN1` reads 4.11%; that for `COc1ccc(C(=O)N(C2CC2)C2CC(=O)NC2=O)cc1` (stereo not given), -10.7%; that for `CC(C)N1CC(C(=O)NC(C)(C)CNC(=O)OC(C)(C)C)CC1=O` (stereo not given), -9.96%.
Next, `CC(C)(C)S(=O)(=O)CCNC(=O)NCCCc1cccc(F)c1`: 17%.
For the compound `COC(=O)c1cccc(S(=O)(=O)N2CSCC2C(=O)N(C)C2CC2)c1` (stereo not given), the cytotoxicity at 10 µM came out at 5.15%.
Next, `CC(=O)NCCC(=O)Nc1cccc(N2CCN(CC3CC3)CC2)c1`: -5.62%; `COC(=O)COc1cc(NCc2c(C)noc2C)c(Cl)cc1C`: 3.2%; `O=C(COc1ccccc1)NCC1CC1`: 7.76%.
In the case of `Cc1ccc(S(=O)(=O)NC(=O)CCc2cscn2)cc1Cl`, the cytotoxicity at 10 µM worked out at 8.9%.
Next, `COC(C)(C)CNC(=O)N(C)Cc1nc(-c2ccccc2)c[nH]1`: 8.07%.
Next, `Cc1ccc(CNc2ccc(C(=O)N3CCNC(=O)C3)cn2)cc1`: 4.64%.
Next, `Cc1ccc(S(=O)(=O)N2CCn3nc(C)nc3C2)c(Cl)c1`: 5.09%.
For the compound `CC1(CCNC(=O)NCc2ccsc2)OCCO1`, the cytotoxicity at 10 µM is -6.21%.
As to `CCOCCN(C)C(=O)Nc1cccc2c1CCN(CC)C2`, the cytotoxicity at 10 µM is -49.3%.
`Cc1nnc(NC(=O)NCCCN2CCC(C(N)=O)CC2)s1`: the cytotoxicity at 10 µM was 5.61%.
Next, `Cn1ncnc1NS(=O)(=O)c1ccc(F)cc1Cl`: 5.73%; `O=C(Nc1ccc(F)cc1)C1CSCN1` (stereo not given): -2.76%; `CCOC(=O)Cn1ccc2cc(NC(=O)N3CCSCC3)ccc21`: 9.68%.
`CN(CCn1cccn1)c1cc(C(F)(F)F)nc(-c2cccnc2)n1`: the cytotoxicity at 10 µM was -3.63%.
Regarding `CCCn1nc(-c2nc(C3CC3)no2)ccc1=O`, the cytotoxicity at 10 µM stood at 1.77%.
`CN(C)Cc1nc(-n2cnc(C(=O)NC3CCCC3)c2)n2ccccc12`: the cytotoxicity at 10 µM amounted to 7.75%.
The result for `Cc1ccn2c(F)c(C(=O)N3CCC4(CCCN(C)C4=O)C3)nc2c1` (stereo not given) reads 2.51%; that for `c1ccc(C(CNc2ncccn2)N2CCOCC2)nc1` (stereo not given), -47.5%; that for `CCn1ccnc1CN1CCCC(CO)(CCCc2ccccc2)C1` (stereo not given), -4.84%.
For `COCCC1(C(=O)O)CCCN(Cc2ccccc2OCCO)C1` (stereo not given), the cytotoxicity at 10 µM was -40.9%.
The result for `CC(C)(C)CN1CCN(CC2CC2)C(CCO)C1` (stereo not given) reads -2.42%; that for `CCN1CCN(S(=O)(=O)N2CCCCCC2)[C@H]2CS(=O)(=O)C[C@H]21`, 1.58%.
Next, `Cc1ccnc(NCCCN2CCc3ccccc32)n1`: 0.979%; `COc1ccc(C(=O)N2C[C@@H](C(=O)O)[C@H](c3ccccc3C)C2)c(O)c1`: -4.31%; `Cc1csc(CCCNC(=O)[C@H]2CNC[C@@H](C(=O)N3CCCC3)C2)n1`: -15.9%.
Next, `O=C(CCC1CC1)N1C[C@@H](CN2CCCC2)[C@@H](CO)C1`: -4.43%; `Cc1cc(C)n(CC2CCCN2CCCS(C)(=O)=O)n1` (stereo not given): -3.48%.
`CN(CCNC(=O)c1scnc1Cl)c1ccccc1`: the cytotoxicity at 10 µM was 6.88%.
The result for `CC(C)c1nnc2n1CCN(C(=O)c1ccc(OCC(N)=O)cc1)C2` reads -4.84%.
Next, `Cc1ccc(C(=O)N2CCC3(CC2)COC(COc2cccnc2)C3)o1` (stereo not given): -3.16%; `c1cncc(-c2ncnc3c2CCN(Cc2ccsc2)CC3)c1`: 8.74%; `CN(C)CCN1C[C@@H]2CN(C(=O)c3ccsc3)C[C@@H]2C1=O`: -7.79%.
Take `Cn1cc(C(=O)N[C@@H]2CN(Cc3cccnc3)[C@@H]3CCCO[C@@H]32)cn1`: the cytotoxicity at 10 µM worked out at 1.18%.
The result for `Cn1ccnc1CN1CCC2(CC1)CC(Oc1cccnc1)C2` reads -20.7%.
The result for `O=C(c1ccco1)N1CCOCC2(C1)CN(c1cccnc1)C(=O)CO2` (stereo not given) reads 5.88%; that for `O=C(N1CCCC1)N1CCC[C@]2(C[C@@H](Oc3ncccc3F)CO2)C1`, -0.269%; that for `CN(C)Cc1cncc2c1CCN(C1CCOCC1)C2`, 11.1%.
The result for `CN(C)[C@@H]1CN(C(=O)Cc2cccc(F)c2)[C@@H]2CCCO[C@H]12` reads 1.37%; that for `CN(C)[C@@H]1CCN(C(=O)Cc2ccc(F)cc2)[C@H]1Cc1cnn(C)c1`, 4.58%.
For `Cn1ccc(C(=O)N2C[C@H]3CCC[C@@]3(COCc3cccnc3)C2)n1`, the cytotoxicity at 10 µM is 6.87%.
Next, `CC1(C)CC(n2cc3nc(N)[nH]cc-3c2=O)CC(C)(C)N1`: -12.8%; `CC(C)=CCN1C[C@@H]2CC[C@H]1CN(C(=O)c1c[nH]c(=O)c(Cl)c1)C2`: -14.5%.
